Calls of active or inactive are those of the source. No cut-off for these calls is given here.
What was measured:
Rattus norvegicus [1] = assay: Mean number of shocks produced by CDPZ in rats at a dose of 12 mg/kg was determined by vogel's punished licking assay; format: functional
How it was run: (§1)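 Vogel punished licking test in rats; number of shocks accepted recorded per dose group (n 6–10); each dose compared with the 0 mg/kg group of the same experiment by Wilcoxon rank sum test.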

Rattus norvegicus [2] = assay: Geller-cook activity was determined using wilcoxon signed rank test on non punished schedule at dose 1 mg/kg in rats; format: functional
How it was run: (§2)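 Geller–Cook conflict schedule with punished and nonpunished response rates recorded per treatment; 6 animals per dose, controls 12–17; each dose compared to its own control by Wilcoxon signed rank test, p < 0.05.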

Rattus norvegicus [3] = assay: Mean number of shocks produced by the compound in rats at a dose of 3 mg/kg was determined by vogel's punished licking assay; format: functional; how it was run: as §1
Rattus norvegicus [4] = assay: Mean number of shocks produced by the compound in rats at a dose of 0 mg/kg was determined by vogel's punished licking assay; format: functional; how it was run: as §1
[5] = molecular target: GABA-A receptor; anion channel; assay: (§3) Displacement of [3H]flunitrazepam from GABA-A benzodiazepine receptor of rat cortical membranes; format: cell membranes, Membrane
How it was run: (§4)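 Rat membranes incubated 60 min at 4 °C with [3H]flunitrazepam, 50 µg membrane protein and graded test drug in 200 µL containing NaCl, 10 mM Hepes/Tris pH 7.4 and 1 mM MgCl2; bound ligand separated by rapid filtration on GF/B; mean affinity, SE ≤10% of mean.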

Rattus norvegicus [6] = assay: Geller-cook activity was determined using wilcoxon signed rank test on punished schedule at dose 1 mg/kg in rats; format: functional; how it was run: as §2
[7] = Area under curve was determined for the compound after po dose of 5.22 mg/kg in rats; format: ADME, organism-based; set-up: dose 5.22 mg/kg, route oral; details: rat, in vivo
Mus musculus [8] = species: Mus musculus; assay: Ability to antagonize the muscle relaxation effect in mice caused by a benzodiazepine full agonist, triazolam.; format: functional
How it was run: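 Muscle relaxation induced by triazolam; test compound and triazolam given separately, traction scored 30 min after dosing; ED50 for blocking the relaxant effect.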

[9] = molecular target: T1, GABA-A receptor; alpha-1/beta-2/gamma-2 (Homo sapiens) (UniProt P14867+P47870+P18507); assay: (§5) In vitro GABA-mediated chloride current in A293 cells expressing GABA-A benzodiazepine receptor alpha-1-beta-2-gamma-2 subunits at 5 uM; format: functional, cell-based; details: HEK293
Rattus norvegicus [10] = assay: Geller-cook activity was determined using wilcoxon signed rank test on non punished schedule at dose 3 mg/kg in rats; format: functional; how it was run: as §2
Rattus norvegicus [11] = assay: Geller-cook activity was determined using wilcoxon signed rank test on punished schedule at dose 3 mg/kg in rats; format: functional; how it was run: as §2
Rattus norvegicus [12] = assay: Mean number of shocks produced by the compound in rats at a dose of 1 mg/kg was determined by vogel's punished licking assay; format: functional; how it was run: as §1
[13] = molecular target: T2, GABA-A receptor; anion channel (Rattus norvegicus) (UniProt O09028+P15431+P18506+P18508+P19969+P20236+P23574+P23576+P28471+P28473+P30191+P62813+P63079+P63138+Q91ZM7+Q9ES14); assay: Shift in [35S]TBPS binding to GABA-A Benzodiazepine receptor of rat brain membrane
[14] = Half-life after po dose of 5.22 mg/kg in rats; format: ADME, organism-based; set-up: dose 5.22 mg/kg, route oral; details: rat, in vivo
[15] = Maximum serum concentration after po dose of 5.22 mg/kg in rats; format: ADME, organism-based; set-up: dose 5.22 mg/kg, route oral; details: rat
[16] = Area under curve was determined for the compound after iv dose of 5.10 mg/kg in rats; format: ADME, organism-based; set-up: dose 5.1 mg/kg, route intravenous; details: rat, in vivo, 5.1 mg/kg
Rattus norvegicus [17] = assay: Mean number of shocks produced by the compound in rats at a dose of 10 mg/kg was determined by vogel's punished licking assay; format: functional; how it was run: as §1
[18] = molecular target: T2, GABA-A receptor; anion channel (Rattus norvegicus); assay: as §3; format: cell membranes; set-up: concentration or dose not given beside the values; details: Membrane, concentration not given here; how it was run: as §4
[19] = molecular target: GABA A receptor alpha-3/beta-2/gamma-2 (Homo sapiens) (UniProt P47870+P18507+P34903); assay: In vitro GABA-mediated chloride current in A293 cells expressing GABA-A benzodiazepine receptor alpha-3-beta-2-gamma-2 subunits at 5 uM; format: functional, cell-based; details: HEK293
Rattus norvegicus [20] = assay: In vivo efficacy evaluated for ability to antagonize metrazole induced clonic convulsions in rat after ip injection; format: functional
[21] = Half-life after iv dose of 5.10 mg/kg in rats; format: ADME, organism-based; set-up: dose 5.1 mg/kg, route intravenous; details: rat, in vivo, 5.1 mg/kg
[22] = molecular target: T1, GABA-A receptor; alpha-1/beta-2/gamma-2 (Homo sapiens); assay: as §5; format: functional, cell-based; details: HEK293; remark: listed apart in the source
[23] = Total plasma clearance after iv dose of 5.10 mg/kg in rats; format: ADME, organism-based; set-up: dose 5.1 mg/kg, route intravenous; details: rat, 5.1 mg/kg, read-out: Clp (converted)
Mus musculus [24] = assay: In vivo acute electroshock physical dependence activity in mice; Active; format: functional, organism-based
[25] = Oral bioavailability in rats at a dose of 5.22 mg/kg; format: ADME, organism-based; details: rat, in vivo
[26] = Time at which Cmax was reached was determined after po dose of 5.22 mg/kg of compound in rats; format: ADME, organism-based; set-up: dose 5.22 mg/kg, route oral; details: rat, in vivo
How it was run: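 Male Sprague–Dawley rats dosed orally with compound in a solution formulation, n = 3–4 per compound; serum drug concentrations measured over time, lower limit of quantitation 50 ng/mL. Tmax reported as the range of observed values across animals.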

Rattus norvegicus [27] = assay: Mean number of shocks produced by the compound in rats at a dose of 0.3 mg/kg was determined by vogel's punished licking assay; format: functional; how it was run: as §1
Mus musculus [28] = assay: In vivo efficacy is evaluated by percent control of cerebellar GMP levels in (drug+stress) treated mice/mice under stress; format: functional; set-up: concentration or dose not given beside the values
How it was run: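 Male CF-1 mice given drug orally in vehicle 122 before electric footshock stress, controls given vehicle (1 mL/100 g); killed 30 min after treatment; cerebellum homogenized in 1% perchloric acid, iced 30 min, boiled 5 min, spun 17000g 20 min; supernatant cGMP by radioimmunoassay, expressed as % of stress control.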

Ki [5]: 3.27 nM | AUC [7]: 3570 ng·h/mL | Change in Cl- current [9]: 0.85 | Shift [13]: 0.48 | half-life [14]: 1.8 h | Cmax [15]: 1170 ng/mL | AUC [16]: 3540 ng·h/mL | inhibition [18]: 71% | Change in Cl- current [19]: 0.54 | half-life [21]: 1.2 h | Change in Cl- current [22]: 0.3 | clearance [23]: 25.2 mL/min/kg | bioavailability [25]: 101% | Tmax [26]: 0.5 h
Compound: CCCC(=O)O.C[C@@H]1CN(C(=O)N2Cc3c(C(=O)OC(C)(C)C)ncn3-c3ccc(Cl)cc32)C[C@H](C)N1
Mean no. of shocks (Rattus norvegicus [1]): 19 | Gellar cook activity (Rattus norvegicus [2]): 47 | Mean no. of shocks (Rattus norvegicus [3]): 5.7 | Mean no. of shocks (Rattus norvegicus [4]): 3.8 | Gellar cook activity (Rattus norvegicus [6]): 46 | ED50 (Mus musculus [8]): > 30 mg/kg | Gellar cook activity (Rattus norvegicus [10]): 43 | Gellar cook activity (Rattus norvegicus [11]): 27 | Mean no. of shocks (Rattus norvegicus [12]): 3.1 | Mean no. of shocks (Rattus norvegicus [17]): 12 | ED50 (Rattus norvegicus [20]): 3.7 mg/kg | Acute electroshock activity (Mus musculus [24]): Active | Mean no. of shocks (Rattus norvegicus [27]): 5.3 | Control (Mus musculus [28]): 64%

— ChEMBL document CHEMBL1132620, “Piperazine imidazo[1,5-a]quinoxaline ureas as high-affinity GABAA ligands of dual functionality” (J Med Chem, 1999)
